System: U2OS
Assay: Multiplex assay against U2OS
Type: toxicity, cell-based
Conditions: human
In short: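 Four dyes were applied at seeding to live cells: Hoechst33342, BioTracker Green Microtubule Cytoskeleton Dye, MitoTracker Red and Annexin V Alexa Fluor 680. Imaging after compound addition used a CQ1 microscope at 37°C and 5% CO2. CellPathfinder machine-learning gating then sorted cells into Hoechst high-intensity objects or normal cells, normal cells into healthy, pyknosed or fragmented nuclei, and pyknosed cells into mitotic or apoptotic, with tubulin, mitochondrial-mass and membrane-permeability phenotypes given as per cents of healthy-nucleus cells.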

[1] = 12 h, 1 µM, compound concentration 1 uM, replicate 1
[2] = 12 h, 1 µM, compound concentration 1 uM, replicate 2
[3] = 12 h, 10 µM, compound concentration 10 uM, replicate 1
[4] = 12 h, 10 µM, compound concentration 10 uM, replicate 2
[5] = 24 h, 1 µM, compound concentration 1 uM, replicate 1
[6] = 24 h, 1 µM, compound concentration 1 uM, replicate 2
[7] = 24 h, 10 µM, compound concentration 10 uM, replicate 1
[8] = 24 h, 10 µM, compound concentration 10 uM, replicate 2
[9] = 48 h, 1 µM, compound concentration 1 uM, replicate 1
[10] = 48 h, 1 µM, compound concentration 1 uM, replicate 2
[11] = 48 h, 10 µM, compound concentration 10 uM, replicate 1
[12] = 48 h, 10 µM, compound concentration 10 uM, replicate 2

Cc1cc(-c2ccc3c(c2)CC[C@H]3N2CC3(CCN(C(=O)Cc4cn5cc(C)sc5n4)CC3)C2)ncn1 [PF-5190457]
Population Apoptotic (%) [1]: 82% | Population Fragmented Nuclei (%) [1]: 24% | Population Healthy Nuclei (%) [1]: 65% | Population Hoechst High Intensity Objects (%) [1]: 1% | Population Membrane Permeable-Phenotype (%) [1]: 7% | Population Mitochondria Different-Phenotype (%) [1]: 3% | Population Mitotic Cells (%) [1]: 17% | Population Normal (%) [1]: 98% | Population Pyknosed Nuclei (%) [1]: 9% | Population Tubulin-Different-Phenotype (%) [1]: 4% | Total Cell Count [1]: 239 | Population Apoptotic (%) [2]: 63% | Population Fragmented Nuclei (%) [2]: 21% | Population Healthy Nuclei (%) [2]: 66% | Population Hoechst High Intensity Objects (%) [2]: 0% | Population Membrane Permeable-Phenotype (%) [2]: 4% | Population Mitotic Cells (%) [2]: 36% | Population Normal (%) [2]: 100% | Population Pyknosed Nuclei (%) [2]: 11% | Population Tubulin-Different-Phenotype (%) [2]: 3% | Total Cell Count [2]: 93 | Population Apoptotic (%) [3]: 61% | Population Fragmented Nuclei (%) [3]: 18% | Population Healthy Nuclei (%) [3]: 66% | Population Hoechst High Intensity Objects (%) [3]: 2% | Population Membrane Permeable-Phenotype (%) [3]: 7% | Population Mitochondria Different-Phenotype (%) [3]: 5% | Population Mitotic Cells (%) [3]: 38% | Population Normal (%) [3]: 97% | Population Pyknosed Nuclei (%) [3]: 14% | Population Tubulin-Different-Phenotype (%) [3]: 5% | Total Cell Count [3]: 238 | Population Apoptotic (%) [4]: 71% | Population Fragmented Nuclei (%) [4]: 14% | Population Healthy Nuclei (%) [4]: 74% | Population Hoechst High Intensity Objects (%) [4]: 1% | Population Membrane Permeable-Phenotype (%) [4]: 8% | Population Mitochondria Different-Phenotype (%) [4]: 10% | Population Mitotic Cells (%) [4]: 28% | Population Normal (%) [4]: 98% | Population Pyknosed Nuclei (%) [4]: 11% | Population Tubulin-Different-Phenotype (%) [4]: 6% | Total Cell Count [4]: 126 | Population Apoptotic (%) [5]: 69% | Population Fragmented Nuclei (%) [5]: 25% | Population Healthy Nuclei (%) [5]: 66% | Population Hoechst High Intensity Objects (%) [5]: 1% | Population Membrane Permeable-Phenotype (%) [5]: 8% | Population Mitochondria Different-Phenotype (%) [5]: 3% | Population Mitotic Cells (%) [5]: 30% | Population Normal (%) [5]: 98% | Population Pyknosed Nuclei (%) [5]: 8% | Population Tubulin-Different-Phenotype (%) [5]: 5% | Total Cell Count [5]: 282 | Population Apoptotic (%) [6]: 33% | Population Fragmented Nuclei (%) [6]: 21% | Population Healthy Nuclei (%) [6]: 76% | Population Hoechst High Intensity Objects (%) [6]: 0% | Population Membrane Permeable-Phenotype (%) [6]: 6% | Population Mitochondria Different-Phenotype (%) [6]: 1% | Population Mitotic Cells (%) [6]: 66% | Population Normal (%) [6]: 99% | Population Pyknosed Nuclei (%) [6]: 2% | Population Tubulin-Different-Phenotype (%) [6]: 2% | Total Cell Count [6]: 126 | Population Apoptotic (%) [7]: 67% | Population Fragmented Nuclei (%) [7]: 18% | Population Healthy Nuclei (%) [7]: 72% | Population Hoechst High Intensity Objects (%) [7]: 2% | Population Membrane Permeable-Phenotype (%) [7]: 3% | Population Mitochondria Different-Phenotype (%) [7]: 0% | Population Mitotic Cells (%) [7]: 32% | Population Normal (%) [7]: 97% | Population Pyknosed Nuclei (%) [7]: 9% | Population Tubulin-Different-Phenotype (%) [7]: 1% | Total Cell Count [7]: 295 | Population Apoptotic (%) [8]: 84% | Population Healthy Nuclei (%) [8]: 69% | Population Hoechst High Intensity Objects (%) [8]: 1% | Population Membrane Permeable-Phenotype (%) [8]: 11% | Population Mitochondria Different-Phenotype (%) [8]: 8% | Population Mitotic Cells (%) [8]: 15% | Population Normal (%) [8]: 98% | Population Pyknosed Nuclei (%) [8]: 12% | Population Tubulin-Different-Phenotype (%) [8]: 4% | Total Cell Count [8]: 154 | Population Apoptotic (%) [9]: 84% | Population Fragmented Nuclei (%) [9]: 20% | Population Healthy Nuclei (%) [9]: 71% | Population Hoechst High Intensity Objects (%) [9]: 0% | Population Membrane Permeable-Phenotype (%) [9]: 7% | Population Mitochondria Different-Phenotype (%) [9]: 4% | Population Mitotic Cells (%) [9]: 15% | Population Normal (%) [9]: 99% | Population Pyknosed Nuclei (%) [9]: 8% | Population Tubulin-Different-Phenotype (%) [9]: 4% | Total Cell Count [9]: 402 | Population Apoptotic (%) [10]: 66% | Population Fragmented Nuclei (%) [10]: 16% | Population Healthy Nuclei (%) [10]: 78% | Population Hoechst High Intensity Objects (%) [10]: 2% | Population Membrane Permeable-Phenotype (%) [10]: 4% | Population Mitochondria Different-Phenotype (%) [10]: 2% | Population Mitotic Cells (%) [10]: 33% | Population Normal (%) [10]: 97% | Population Pyknosed Nuclei (%) [10]: 5% | Population Tubulin-Different-Phenotype (%) [10]: 2% | Total Cell Count [10]: 184 | Population Apoptotic (%) [11]: 74% | Population Fragmented Nuclei (%) [11]: 16% | Population Healthy Nuclei (%) [11]: 71% | Population Hoechst High Intensity Objects (%) [11]: 3% | Population Membrane Permeable-Phenotype (%) [11]: 5% | Population Mitochondria Different-Phenotype (%) [11]: 2% | Population Mitotic Cells (%) [11]: 25% | Population Normal (%) [11]: 96% | Population Pyknosed Nuclei (%) [11]: 12% | Population Tubulin-Different-Phenotype (%) [11]: 3% | Total Cell Count [11]: 389 | Population Apoptotic (%) [12]: 76% | Population Fragmented Nuclei (%) [12]: 18% | Population Membrane Permeable-Phenotype (%) [12]: 11% | Population Mitochondria Different-Phenotype (%) [12]: 6% | Population Mitotic Cells (%) [12]: 23% | Population Pyknosed Nuclei (%) [12]: 10% | Population Tubulin-Different-Phenotype (%) [12]: 4% | Total Cell Count [12]: 217

Reference: ChEMBL document CHEMBL5058577, “EUbOPEN Chemogenomics Library 2 (Multiplex)” (2022)
